Test [1] addresses T1, Steryl-sulfatase (Homo sapiens, UniProt P08842).
T1 sequence (P08842 whole entry): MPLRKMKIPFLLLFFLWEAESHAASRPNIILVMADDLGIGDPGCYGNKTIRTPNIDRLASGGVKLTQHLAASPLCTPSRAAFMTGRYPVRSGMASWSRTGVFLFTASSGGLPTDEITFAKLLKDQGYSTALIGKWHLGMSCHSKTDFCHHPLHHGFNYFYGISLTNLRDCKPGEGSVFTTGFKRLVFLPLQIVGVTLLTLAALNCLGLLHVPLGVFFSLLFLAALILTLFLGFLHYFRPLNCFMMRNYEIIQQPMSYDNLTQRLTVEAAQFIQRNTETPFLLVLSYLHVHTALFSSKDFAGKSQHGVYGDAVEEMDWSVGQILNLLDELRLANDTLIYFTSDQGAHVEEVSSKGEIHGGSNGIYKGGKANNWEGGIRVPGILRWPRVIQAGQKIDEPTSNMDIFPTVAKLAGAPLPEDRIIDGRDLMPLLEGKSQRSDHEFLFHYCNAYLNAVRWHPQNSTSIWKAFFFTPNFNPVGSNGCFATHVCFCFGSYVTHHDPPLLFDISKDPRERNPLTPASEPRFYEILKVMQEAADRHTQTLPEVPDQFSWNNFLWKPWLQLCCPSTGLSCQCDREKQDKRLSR
The experiment in a line: Inhibition of steroid sulfatase in human JEG3 cells using [3H] E1S as substrate incubated for 20 hrs by scintillation spectrometry analysis. It counts as cell-based, JEG-3. The method in brief:
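Intact JEG-3 monolayers incubated 20 h at 37 °C in serum-free EMEM with [3H]E1S (5 pmol, 60 Ci/mmol), with or without inhibitor at 10 µM. Estrone in the medium separated from E1S by toluene partition, [14C]estrone used to correct for procedural losses. E1S hydrolysed calculated from scintillation counts.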

The subject of test [2] is T47D. The experiment in a line: Antiproliferative activity against human T47D cells assessed as reduction in cell proliferation measured after 5 days in presence of estradiol sulfate by crystal violet staining based assay. Particulars: 120 h. The format is functional. The method in brief:
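T-47D cells kept in EMEM with pyruvate, gentamycin, bicarbonate and 10% FBS at 37 °C, 5% CO2. After 3 days of growth, medium swapped for one with compound, 100 nM estradiol sulfate and 10% charcoal-stripped FBS, then 5 days of incubation. Glutaraldehyde fixation, crystal violet stain, ethanol elution, OD at 578 nm. IC50 reported as mean ± SEM of triplicate assays.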

Test [3] addresses T2, Steryl-sulfatase (Homo sapiens) (UniProt P08842).
T2 sequence (whole entry): T1 sequence (P08842 whole entry)
Briefly: Inhibition of steroid sulfatase in human JEG3 cell lysates at 10 uM using [3H] E1S as substrate after 1 hr by scintillation spectrometry analysis relative to control. Particulars: JEG-3. The format is cell-free. The method in brief:
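JEG-3 placental choriocarcinoma lysate (125 µg protein/mL) incubated 1 h with inhibitor at 10 µM and [3H]E1S brought to 20 µM with unlabelled E1S. Estrone product extracted into toluene, [14C]E1 used to correct for losses, 3H/14C counted by scintillation. Reported as % inhibition versus untreated control, mean ± SEM, n=3.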

Test [4] deals with T1, Steryl-sulfatase. Briefly: Inhibition of steroid sulfatase in human JEG3 cell lysates using [3H] E1S as substrate after 1 hr by scintillation spectrometry analysis. The format is cell-free, JEG-3. The method in brief:
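Estrone taken into toluene, recovery corrected with [14C]E1, scintillation counting. E1S hydrolysed calculated from 3H counts and substrate specific activity, and IC50 derived from the dose-response.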

IC50 and inhibition data for 22 molecules are collected here from ChEMBL document CHEMBL4616636, “A new series of aryl sulfamate derivatives: Design, synthesis, and biological evaluation” (Bioorg Med Chem, 2020).

By IC50 is commonly meant the concentration that gives 50% inhibition. A word on the inhibition: it is the relative decrease from the control value, in per cent.

For the molecule `NS(=O)(=O)Oc1ccc(C(=O)NC23CC4CC(CC(C4)C2)C3)cc1Cl`, the IC50 in test [1] turned out to be 150 nM; in test [2], 1040 nM; in test [4], 25.8 nM. For the same molecule, the inhibition in test [3] was determined as 98.3%.

On to `NS(=O)(=O)Oc1ccc(NC(=O)NC23CC4CC(CC(C4)C2)C3)cc1`, for which, in test [3], the inhibition was determined as 5.32%.

Regarding `COc1ccc(C(=O)Nc2ccc(OS(N)(=O)=O)cc2)cc1`, in test [3], the inhibition amounted to 72.7%.

As for `NS(=O)(=O)Oc1ccc(NC(=O)c2ccc3ccccc3c2)cc1`, the inhibition in test [3] was determined as 53.6%. On the same count and under the same terms, then `CN(C(=O)C12CC3CC(CC(C3)C1)C2)c1ccc(OS(N)(=O)=O)cc1`, with 61%; and `NS(=O)(=O)Oc1ccc(NC(=O)c2cccnc2)cc1`, with 12.9%. On the same count and under the same terms, the same measure for `NS(=O)(=O)Oc1ccc(CNC(=O)C23CC4CC(CC(C4)C2)C3)cc1`: -5.3%.

`NS(=O)(=O)Oc1ccc(NC(=O)c2ccc(Cl)cc2)cc1`: in test [3], the inhibition came out at 24.6%. The same measure, in the same setting: the same measure for `NS(=O)(=O)Oc1ccc(NC(=O)C23CC4CC(CC(C4)C2)C3)cc1Cl`: 88.6%.

As to `NS(=O)(=O)Oc1ccc(NC(=O)C23CC4CC(CC(C4)C2)C3)cc1Br`, in test [3], the inhibition was determined as 82.7%. In the case of `NS(=O)(=O)Oc1ccc(C(=O)NC23CC4CC(CC(C4)C2)C3)cc1`, the inhibition in test [3] was determined as 90%. In the case of `Cc1cc(OS(N)(=O)=O)ccc1NC(=O)C12CC3CC(CC(C3)C1)C2`, the inhibition in test [3] is 58.5%. On to `NS(=O)(=O)Oc1ccc(C(=O)NC23CC4CC(CC(C4)C2)C3)cc1Br`, for which the IC50 came out at 4670 nM in test [2] and 74.1 nM in test [4]. The inhibition in test [3] was determined as 94.6%.

For the molecule `NS(=O)(=O)Oc1ccc(NC(=O)c2ccccc2)cc1`, the inhibition in test [3] was determined as 25.4%. As for `NS(=O)(=O)Oc1ccc(NC(=O)C2CCCC2)cc1`, the inhibition in test [3] was 62%. For `NS(=O)(=O)Oc1ccc2c3c(c(=O)oc2c1)CCCCC3` [IROSUSTAT], the IC50 in test [2] stood at 920 nM. In the case of `NS(=O)(=O)Oc1ccc(NC(=O)C2CCCCCC2)cc1`, the inhibition in test [3] was determined as 52.3%.

In the case of `NS(=O)(=O)Oc1ccc2c(ccn2C(=O)C2CCCCC2)c1`, the inhibition in test [3] was found to be 14.3%.

Regarding `NS(=O)(=O)Oc1ccc(NC(=O)C23CC4CC(CC(C4)C2)C3)cc1F`, in test [3], the inhibition was found to be 86.3%. Take `NS(=O)(=O)Oc1ccc(C(=O)NC23CC4CC(CC(C4)C2)C3)cc1F`: the IC50 in test [2] is 3400 nM; in test [4], 67.7 nM. The inhibition in test [3] came to 97.2%. On to `NS(=O)(=O)Oc1ccc(NC(=O)C23CC4CC(CC(C4)C2)C3)cc1`, for which the IC50 in test [1] was determined as 13.6 nM; in test [2] it was 5780 nM; in test [4], 110 nM. Moreover, in test [3], the inhibition turned out to be 93.9%. Regarding `NS(=O)(=O)Oc1ccc2c(ccn2C(=O)C23CC4CC(CC(C4)C2)C3)c1`, in test [3], the inhibition turned out to be 63.4%.
